Active and inactive are the calls of the source. The rule behind the calls is not given here. Where a SMILES comes first, the peptide text is derived from it.
How the values were obtained:
[1] = target: T1, Motilin receptor (Oryctolagus cuniculus, UniProt A5A4K8); assay: Displacement of [125I]motilin from MTL receptor in rabbit duodenum homogenate
How it was run: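 Tissue homogenate incubated at 25 °C with 25 pM [¹²⁵I]motilin for 120 min. Stopped with ice-cold buffer, then bound and free ligand separated by centrifugation at 1500g for 5 min. Pellet washed with ice-cold buffer and counted by gamma counter. IC₅₀ is the concentration displacing 50% of ¹²⁵I-motilin binding.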

[2] = target: T1, Motilin receptor; assay: Antagonist activity at MTL receptor in rabbit duodenum homogenate; assay type: functional, tissue-based; settings: read-out: pA2 (converted)
[3] = Oral bioavailability in rat at 10 mg/kg; assay type: ADME, organism-based; settings: in vivo
[4] = Metabolic stability in rat liver S9 fraction assessed as compound remaining after 30 mins; assay type: ADME, subcellular; settings: read-out: Stability
How it was run: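 Compound incubated with rat liver S-9 for 30 min at 37 °C. Stability is expressed as residual % of compound.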

[5] = test system: Canis familiaris; assay: Suppression of MTL receptor-mediated motilin-induced colonic motility in conscious dog 5 mg/kg administered 30 mins before motilin challenge; assay type: functional, organism-based; parameters: dose 5 mg/kg; settings: Canis lupus familiaris
[6] = test system: Canis familiaris; assay: Suppression of MTL receptor-mediated motilin-induced gastric motility in conscious dog 5 mg/kg administered 30 mins before motilin challenge; assay type: functional, organism-based; parameters: dose 5 mg/kg; settings: Canis lupus familiaris; Stomach
[7] = Apparent permeability across human Caco-2 cells at pH 6.8; assay type: ADME, cell-based; settings: Caco-2, pH 6.8

T1 sequence (A5A4K8 whole entry): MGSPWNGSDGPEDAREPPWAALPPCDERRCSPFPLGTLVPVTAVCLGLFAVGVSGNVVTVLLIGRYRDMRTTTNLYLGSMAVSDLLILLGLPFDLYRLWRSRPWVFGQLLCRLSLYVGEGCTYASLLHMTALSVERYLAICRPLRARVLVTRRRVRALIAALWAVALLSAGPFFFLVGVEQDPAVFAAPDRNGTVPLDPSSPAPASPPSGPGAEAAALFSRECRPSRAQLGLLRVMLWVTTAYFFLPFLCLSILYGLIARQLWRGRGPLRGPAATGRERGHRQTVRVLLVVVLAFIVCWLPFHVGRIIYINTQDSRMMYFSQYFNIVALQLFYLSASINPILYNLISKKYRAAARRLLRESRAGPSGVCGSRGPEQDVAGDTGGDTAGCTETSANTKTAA

Row | SMILES | IC50 [1] | Kb [2] | bioavailability [3] | remaining at 0.5 h [4] | Activity [5] | Activity [6] | Papp [7]
1 | CC(C)(C)c1cc(C[C@@H]2NC(=O)[C@@H](NC(=O)[C@@H](N)Cc3ccccc3)CCCCCC(=O)CCNC2=O)ccc1O | 12 nM | 39.8 nM | – | – | – | – | –
2 | CC(C)(C)c1cc(C[C@H](NC(=O)[C@@H](NC(=O)[C@@H](N)Cc2ccccc2)c2ccccc2)C(N)=O)ccc1O (HELM PEPTIDE1{F.[Phg].[CC(C)(C)c1cc(C[C@H](N[*:1])C(=O)[*:2])ccc1O].[am]}$$$$V2.0) | 12 nM | 15.8 nM | – | – | – | – | –
3 | CC(C)[C@@H](C(=O)N[C@@H](Cc1ccc(O)c(C(C)(C)C)c1)C(N)=O)N(C)C(=O)[C@@H](N)Cc1ccccc1 (HELM PEPTIDE1{F.[meV].[CC(C)(C)c1cc(C[C@H](N[*:1])C(=O)[*:2])ccc1O].[am]}$$$$V2.0) | 1.1 nM | 12.6 nM | 6% | 69% | – | – | –
4 | CC(C)[C@H](NC(=O)[C@@H](N)Cc1ccccc1)C(=O)N(C)[C@@H](Cc1ccc(O)c(C(C)(C)C)c1)C(N)=O (HELM PEPTIDE1{F.V.[CN([C@@H](Cc1ccc(O)c(C(C)(C)C)c1)C(=O)[*:2])[*:1]].[am]}$$$$V2.0) | 24 nM | 63.1 nM | – | 7% | – | – | –
5 | C[C@H](NC(=O)[C@@H](N)Cc1ccccc1)C(=O)N[C@@H](Cc1ccc(O)c(C(C)(C)C)c1)C(N)=O (HELM PEPTIDE1{F.A.[CC(C)(C)c1cc(C[C@H](N[*:1])C(=O)[*:2])ccc1O].[am]}$$$$V2.0) | 185 nM | > 1000 nM | – | – | – | – | –
6 | CC(C)[C@@H](C(=O)N[C@H](C)Cc1ccc(O)c(C(C)(C)C)c1)N(C)C(=O)[C@@H](N)Cc1ccccc1 | 1.9 nM | 3.98 nM | 65% | 100% | Active | Active | 12.1 ×10⁻⁶ cm/s
7 | CC(C)(C)c1cc(C[C@H](NC(=O)[C@H](Cc2ccccc2)NC(=O)[C@@H](N)Cc2ccccc2)C(N)=O)ccc1O (HELM PEPTIDE1{F.F.[CC(C)(C)c1cc(C[C@H](N[*:1])C(=O)[*:2])ccc1O].[am]}$$$$V2.0) | 6 nM | 63.1 nM | – | – | – | – | –
8 | CC(C)[C@H](NC(=O)[C@@H](N)Cc1ccccc1)C(=O)N[C@@H](Cc1ccc(O)c(C(C)(C)C)c1)C(N)=O (HELM PEPTIDE1{F.V.[CC(C)(C)c1cc(C[C@H](N[*:1])C(=O)[*:2])ccc1O].[am]}$$$$V2.0) | 46 nM | 126 nM | – | – | – | – | –
9 | CC(C)[C@@H](C(=O)N(C)[C@@H](Cc1ccc(O)c(C(C)(C)C)c1)C(N)=O)N(C)C(=O)[C@@H](N)Cc1ccccc1 (HELM PEPTIDE1{F.[meV].[CN([C@@H](Cc1ccc(O)c(C(C)(C)C)c1)C(=O)[*:2])[*:1]].[am]}$$$$V2.0) | 4.3 nM | 2.51 nM | 30% | 80% | Active | Active | 2.31 ×10⁻⁶ cm/s
10 | CC(C)C[C@H](NC(=O)[C@@H](N)Cc1ccccc1)C(=O)N[C@@H](Cc1ccc(O)c(C(C)(C)C)c1)C(N)=O (HELM PEPTIDE1{F.L.[CC(C)(C)c1cc(C[C@H](N[*:1])C(=O)[*:2])ccc1O].[am]}$$$$V2.0) | 27 nM | 50.1 nM | – | – | – | – | –
